How the values were obtained:
[1] = Competitive inhibition of Streptococcus pneumoniae ASADH using aspartyl semialdehyde as substrate using Dixon plot analysis
Method in brief: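 Recombinant S. pneumoniae enzyme, reverse reaction read as NADPH rise at 340 nm, room temperature. Buffer: 120 mM CHES pH 8.6, 200 mM KCl, 20% DMSO for DMSO-soluble inhibitors. Substrates: 1 mM ASA, 1.5 mM NADP, 20 mM phosphate. Enzyme added last; inhibitor serially diluted. Initial velocities fitted to Dixon equation assuming competition with ASA.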

[2] = Competitive inhibition of Vibrio cholerae ASADH using aspartyl semialdehyde as substrate by Dixon plot analysis
Method in brief: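 Recombinant V. cholerae ASADH, reverse reaction, room temperature, in 120 mM CHES pH 8.6, 200 mM KCl and 20% DMSO. Final levels: ASA 1 mM, NADP 1.5 mM, phosphate 20 mM. Enzyme added to start; inhibitor serially diluted across wells. NADPH rise read at 340 nm; initial velocities fitted to Dixon equation assuming ASA-competitive inhibition to give Ki.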

[3] = Competitive inhibition of Vibrio cholerae ASADH using different concentration of aspartyl semialdehyde as substrate by spectrophotometry
Method in brief: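 Recombinant V. cholerae ASADH, reverse reaction at room temperature in 120 mM CHES pH 8.6, 200 mM KCl, 20% DMSO, with NADP and phosphate. ASA varied at several fixed inhibitor concentrations. NADPH formation read at 340 nm; initial-rate data fitted to standard inhibition-type models.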

## COC(=O)c1ccc(C(=O)OC)nc1
[1]
  Ki: > 20000 µM

## CCn1c(=O)n(CC)c2cc([N+](=O)[O-])ccc21
[1]
  Ki: > 4000 µM

## O=C1NC(=O)c2cc([N+](=O)[O-])ccc21
[2]
  Ki: 2600 µM
[1]
  Ki: 3300 µM

## O=C(O)c1ccc([N+](=O)[O-])cn1
[2]
  Ki: 2100 µM
[1]
  Ki: 1200 µM

## COC(=O)c1ccc([N+](=O)[O-])cn1
[1]
  Ki: > 20000 µM

## O=C1NC(=O)c2cc([N+](=O)[O-])c(Cl)cc21
[2]
  Ki: 180 µM
[1]
  Ki: 150 µM
[3]
  Ki: 197 µM

## CN1C(=O)c2ccc([N+](=O)[O-])cc2C1=O
[2]
  Ki: 1100 µM
[1]
  Ki: 890 µM

## CCN1C(=O)c2ccc([N+](=O)[O-])cc2C1=O
[1]
  Ki: > 4000 µM

## O=c1[nH]c2ccc([N+](=O)[O-])cc2[nH]1
[2]
  Ki: 1100 µM
[1]
  Ki: 400 µM

## Cn1c(=O)n(C)c2cc([N+](=O)[O-])ccc21
[2]
  Ki: > 130 µM
[1]
  Ki: 86 µM
[3]
  Ki: 24 µM

## O=C(O)c1cc(C(=O)O)cc(C(=O)Nc2ccc([N+](=O)[O-])cc2)c1
[2]
  Ki: 180 µM
[1]
  Ki: 110 µM

## COC(=O)c1cc(C(=O)Nc2ccc([N+](=O)[O-])cc2)cc(C(=O)OC)c1
[1]
  Ki: > 20000 µM

## O=C(O)c1ccc(C(=O)O)nc1 [PYRIDINE-2,5-DICARBOXYLIC ACID]
[2]
  Ki: 1200 µM
[1]
  Ki: 690 µM

From ChEMBL document CHEMBL2021789, “Molecular docking and enzymatic evaluation to identify selective inhibitors of aspartate semialdehyde dehydrogenase” (Bioorg Med Chem, 2012)
